{"source": "ChEMBL document CHEMBL4257441", "about": "“Protection effect of intracellular melanin from Lachnum YM156 and Haikunshenxi capsule combination on adenine-induced chronic renal failure in mice” (Medchemcomm, 2017)", "key": {"Mus musculus [1]": {"tested_on": "Mus musculus", "experiment": "Protective effect against adenine-induced chronic renal failure in Kunming mouse assessed as weight growth rate at 100 mg/kg, ig qd administered for 4 successive weeks measured 24 hrs post last dose (reference value: 32.42 +/- 1.43%)", "format": "functional", "procedure,_shortened": "(§1)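 Male Kunming mice (20 ± 5 g) were housed on a 12 h light/dark cycle at 18–20 °C. Chronic renal failure was induced by long-term dietary adenine. The melanin was given orally at 100 or 200 mg kg–1, alone or with Haikunshenxi capsule as positive drug, with ten mice per group. Weight growth rate (%) and kidney index (mg g–1) were recorded.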"}, "Mus musculus [2]": {"tested_on": "Mus musculus", "experiment": "Protective effect against adenine-induced chronic renal failure in ig dosed Kunming mouse assessed as increase in nephridial CAT levels administered as qd for 4 successive weeks by visible spectrometry method", "format": "functional, organism-based", "procedure,_shortened": "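Male Kunming mice (20 ± 5 g) given dietary adenine to induce CRF, then dosed orally at 100 or 200 mg kg–1, with or without Haikunshenxi capsule; n = 10 per group. Kidney homogenate assayed for SOD and CAT (U mg–1 protein), GSH-Px (U L–1), GSH (mg g–1 protein) and MDA (nmol mL–1).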"}, "Mus musculus [3]": {"tested_on": "Mus musculus", "experiment": "Protective effect against adenine-induced chronic renal failure in ig dosed Kunming mouse assessed as decrease in nephridial iNOS levels administered as qd for 4 successive weeks", "format": "functional, organism-based", "procedure,_shortened": "(§2)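 CRF model made by chronic dietary adenine in male Kunming mice (20 ± 5 g); oral dosing at 100 or 200 mg kg–1, alone or with Haikunshenxi capsule; ten mice per group. Kidney tissue TNF-α, IL-1β and IL-6 measured as pg per mg protein, and iNOS activity as U mg–1 protein.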"}, "Mus musculus [4]": {"tested_on": "Mus musculus", "experiment": "Protective effect against adenine-induced chronic renal failure in Kunming mouse assessed as reduction in interstitial fibrosis in kidney at 200 mg/kg, ig qd administered for 4 successive weeks by haematoxylin and eosin dye-based optical microscopic method", "format": "functional, organism-based", "procedure,_shortened": "(§3)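 Kidneys were taken from male Kunming mice given an adenine diet plus oral melanin (100 or 200 mg kg–1), with or without Haikunshenxi capsule, ten per group. Histological sections were examined at 400× for glomeruli, tubules, adenine crystals, tubular atrophy and interstitial fibrosis.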"}, "Mus musculus [5]": {"tested_on": "Mus musculus", "experiment": "Protective effect against adenine-induced chronic renal failure in ig dosed Kunming mouse assessed as increase in total protein levels in serum administered as qd for 4 successive weeks with haikunshenxi capsule by coomassie brilliant blue method", "format": "functional, organism-based", "procedure,_shortened": "(§4)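 Adenine-fed CRF model in male Kunming mice (20 ± 5 g) housed at 18–20 °C on a 12 h light/dark cycle. Oral dosing at 100 or 200 mg kg–1, with or without Haikunshenxi capsule; ten mice per group. Serum creatinine, BUN, total protein and albumin measured, each group compared with the model group.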"}, "Mus musculus [6]": {"tested_on": "Mus musculus", "experiment": "Protective effect against adenine-induced chronic renal failure in Kunming mouse assessed as nephridial CAT levels at 200 mg/kg, ig qd administered for 4 successive weeks by visible spectrometry method (reference value: 44.13 +/- 1.25 U/mg)", "format": "functional"}, "Mus musculus [7]": {"tested_on": "Mus musculus", "experiment": "Protective effect against adenine-induced chronic renal failure in Kunming mouse assessed as nephridial TNF-alpha levels at 200 mg/kg, ig qd administered for 4 successive weeks (reference value: 250.15 +/- 8.10 pg/ml)", "format": "functional"}, "Mus musculus [8]": {"tested_on": "Mus musculus", "experiment": "Protective effect against adenine-induced chronic renal failure in Kunming mouse assessed as kidney index at 200 mg/kg, ig qd administered for 4 successive weeks measured 24 hrs post last dose (reference value: 1.94 +/- 0.03 mg/g)", "format": "functional", "procedure,_shortened": "as §1"}, "Mus musculus [9]": {"tested_on": "Mus musculus", "experiment": "Protective effect against adenine-induced chronic renal failure in Kunming mouse assessed as kidney index at 100 mg/kg, ig qd administered for 4 successive weeks with haikunshenxi capsule measured 24 hrs post last dose (reference value: 1.94 +/- 0.03 mg/g)", "format": "functional", "procedure,_shortened": "as §1"}, "Mus musculus [10]": {"tested_on": "Mus musculus", "experiment": "Protective effect against adenine-induced chronic renal failure in Kunming mouse assessed as nephridial GSH-PX levels at 100 mg/kg, ig qd administered for 4 successive weeks with haikunshenxi capsule by colorimetric method (reference value: 688.45 +/- 12.67 U/L)", "format": "functional"}, "Mus musculus [11]": {"tested_on": "Mus musculus", "experiment": "Protective effect against adenine-induced chronic renal failure in Kunming mouse assessed as nephridial MDA levels at 100 mg/kg, ig qd administered for 4 successive weeks with haikunshenxi capsule by thiobarbituric acid method (reference value: 5.05 +/- 0.15 nmol/ml)", "format": "functional"}, "Mus musculus [12]": {"tested_on": "Mus musculus", "experiment": "Protective effect against adenine-induced chronic renal failure in Kunming mouse assessed as reduction in renal tubular atrophy at 200 mg/kg, ig qd administered for 4 successive weeks by haematoxylin and eosin dye-based optical microscopic method", "format": "functional, organism-based", "procedure,_shortened": "as §3"}, "Mus musculus [13]": {"tested_on": "Mus musculus", "experiment": "Protective effect against adenine-induced chronic renal failure in Kunming mouse assessed as nephridial iNOS levels at 200 mg/kg, ig qd administered for 4 successive weeks (reference value: 1.98 +/- 0.12 U/mg)", "format": "functional"}, "Mus musculus [14]": {"tested_on": "Mus musculus", "experiment": "Protective effect against adenine-induced chronic renal failure in ig dosed Kunming mouse assessed as decrease in nephridial iNOS levels administered as qd for 4 successive weeks with haikunshenxi capsule", "format": "functional, organism-based", "procedure,_shortened": "as §2"}, "Mus musculus [15]": {"tested_on": "Mus musculus", "experiment": "Protective effect against adenine-induced chronic renal failure in Kunming mouse assessed as nephridial MDA levels at 200 mg/kg, ig qd administered for 4 successive weeks with haikunshenxi capsule by thiobarbituric acid method (reference value: 5.05 +/- 0.15 nmol/ml)", "format": "functional"}, "Mus musculus [16]": {"tested_on": "Mus musculus", "experiment": "Protective effect against adenine-induced chronic renal failure in ig dosed Kunming mouse assessed as decrease in blood urea nitrogen levels in serum administered as qd for 4 successive weeks by diacetyl oxime method", "format": "functional, organism-based", "procedure,_shortened": "as §4"}, "Mus musculus [17]": {"tested_on": "Mus musculus", "experiment": "Protective effect against adenine-induced chronic renal failure in Kunming mouse assessed as nephridial IL-1beta levels at 200 mg/kg, ig qd administered for 4 successive weeks (reference value: 18.34 +/- 0.25 pg/ml)", "format": "functional"}, "Mus musculus [18]": {"tested_on": "Mus musculus", "experiment": "Protective effect against adenine-induced chronic renal failure in Kunming mouse assessed as nephridial CAT levels at 100 mg/kg, ig qd administered for 4 successive weeks with haikunshenxi capsule by visible spectrometry method (reference value: 44.13 +/- 1.25 U/mg)", "format": "functional"}, "Mus musculus [19]": {"tested_on": "Mus musculus", "experiment": "Protective effect against adenine-induced chronic renal failure in Kunming mouse assessed as nephridial MDA levels at 200 mg/kg, ig qd administered for 4 successive weeks by thiobarbituric acid method (reference value: 5.05 +/- 0.15 nmol/ml)", "format": "functional"}, "Mus musculus [20]": {"tested_on": "Mus musculus", "experiment": "Protective effect against adenine-induced chronic renal failure in Kunming mouse assessed as nephridial IL-1beta levels at 200 mg/kg, ig qd administered for 4 successive weeks with haikunshenxi capsule (reference value: 18.34 +/- 0.25 pg/ml)", "format": "functional"}, "Mus musculus [21]": {"tested_on": "Mus musculus", "experiment": "Protective effect against adenine-induced chronic renal failure in Kunming mouse assessed as nephridial TNF-alpha levels at 100 mg/kg, ig qd administered for 4 successive weeks with haikunshenxi capsule (reference value: 250.15 +/- 8.10 pg/ml)", "format": "functional"}, "Mus musculus [22]": {"tested_on": "Mus musculus", "experiment": "Protective effect against adenine-induced chronic renal failure in Kunming mouse assessed as nephridial GSH levels at 200 mg/kg, ig qd administered for 4 successive weeks with haikunshenxi capsule by colorimetric method (reference value: 3.05 +/- 0.11 mg/g)", "format": "functional"}, "Mus musculus [23]": {"tested_on": "Mus musculus", "experiment": "Protective effect against adenine-induced chronic renal failure in Kunming mouse assessed as nephridial SOD levels at 200 mg/kg, ig qd administered for 4 successive weeks with haikunshenxi capsule by hydroxylamine method (reference value: 30.45 +/- 1.12 U/mg)", "format": "functional"}}, "note": "Calls of active or inactive are those of the source. The calls are words filed in the database; no cut-off is given here.", "data": [{"smiles": "Cc1c(=O)c(=O)c2c3c[nH]c4c(C)c(=O)c(=O)c(c5c[nH]c1c52)c43", "values": [{"measurement": "Activity", "setting": "Mus musculus [1]", "result": 50.12, "unit": "%"}, {"measurement": "Activity", "setting": "Mus musculus [2]", "result": "Dose-dependent effect"}, {"measurement": "Activity", "setting": "Mus musculus [3]", "result": "Dose-dependent effect"}, {"measurement": "Activity", "setting": "Mus musculus [4]", "result": "Active"}, {"measurement": "Activity", "setting": "Mus musculus [5]", "result": "Dose-dependent effect"}, {"measurement": "Activity", "setting": "Mus musculus [6]", "result": 64.45, "unit": "U/mg"}, {"measurement": "Activity", "setting": "Mus musculus [7]", "result": 168.32, "unit": "pg/mL"}, {"measurement": "Activity", "setting": "Mus musculus [8]", "result": 1.35, "unit": "mg/g"}, {"measurement": "Activity", "setting": "Mus musculus [9]", "result": 1.18, "unit": "mg/g"}, {"measurement": "Activity", "setting": "Mus musculus [10]", "result": 850.44, "unit": "U/L"}, {"measurement": "Activity", "setting": "Mus musculus [11]", "result": 3.05, "unit": "nmol/mL"}, {"measurement": "Activity", "setting": "Mus musculus [12]", "result": "Active"}, {"measurement": "Activity", "setting": "Mus musculus [13]", "result": 1.64, "unit": "U/mg"}, {"measurement": "Activity", "setting": "Mus musculus [14]", "result": "Dose-dependent effect"}, {"measurement": "Activity", "setting": "Mus musculus [15]", "result": 2.88, "unit": "nmol/mL"}, {"measurement": "Activity", "setting": "Mus musculus [16]", "result": "Dose-dependent effect"}, {"measurement": "Activity", "setting": "Mus musculus [17]", "result": 16.03, "unit": "pg/mL"}, {"measurement": "Activity", "setting": "Mus musculus [18]", "result": 74.25, "unit": "U/mg"}, {"measurement": "Activity", "setting": "Mus musculus [19]", "result": 3.74, "unit": "nmol/mL"}, {"measurement": "Activity", "setting": "Mus musculus [20]", "result": 13.81, "unit": "pg/mL"}, {"measurement": "Activity", "setting": "Mus musculus [21]", "result": 98.13, "unit": "pg/mL"}, {"measurement": "Activity", "setting": "Mus musculus [22]", "result": 5.38, "unit": "mg/g"}, {"measurement": "Activity", "setting": "Mus musculus [23]", "result": 48.58, "unit": "U/mg"}]}]}
